In ChEMBL document CHEMBL1148981, “A phthalide with in vitro growth inhibitory activity from an oidiodendron strain” (J Nat Prod, 2004):

Assays:
RPMI-8226 = experiment: Cytotoxicity against human RPMI8226 cells; assay type: functional
In short: (§1)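 Growth inhibition read as GI50. Lines were run at one of two sites. At Cetek, cells grew in ATCC-recommended media and viability was read as CellTiter Blue resazurin reduction by fluorescence at 530/590. At NCI DTP, cells grew in RPMI 1640 with 5% FBS and 2 mM L-glutamine, and viability was read by TCA fixation and sulforhodamine B total-protein staining.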

[1] = molecular target: T1, RAC-alpha serine/threonine-protein kinase (Homo sapiens, UniProt P31749); experiment: Inhibition of sulfhydryl-labeled human recombinant Akt1 expressed in baculovirus by affinity capillary electrophoresis assay
T1 sequence (P31749 whole entry): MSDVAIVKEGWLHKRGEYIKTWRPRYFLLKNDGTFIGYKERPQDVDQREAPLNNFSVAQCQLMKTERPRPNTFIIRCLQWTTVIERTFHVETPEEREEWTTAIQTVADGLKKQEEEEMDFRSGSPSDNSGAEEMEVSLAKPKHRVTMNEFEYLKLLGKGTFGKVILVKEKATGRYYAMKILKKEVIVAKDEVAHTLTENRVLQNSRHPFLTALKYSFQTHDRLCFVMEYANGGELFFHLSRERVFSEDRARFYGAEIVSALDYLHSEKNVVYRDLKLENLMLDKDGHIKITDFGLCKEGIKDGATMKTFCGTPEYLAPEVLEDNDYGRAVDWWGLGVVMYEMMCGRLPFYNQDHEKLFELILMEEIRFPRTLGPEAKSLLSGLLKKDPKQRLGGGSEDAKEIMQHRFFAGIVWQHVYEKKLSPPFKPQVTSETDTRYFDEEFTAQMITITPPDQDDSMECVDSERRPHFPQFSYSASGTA
In short: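 Baculovirus-expressed human Akt1 was buffer-exchanged into 30 mM HEPES pH 7.5 with 0.1% Chaps and 150 mM NaCl. It was labeled with Fluorescein-5-EX succinimidyl ester (dye:protein 5:1) for 2 h on ice, quenched with β-mercaptoethanol and stored in 50% glycerol at -20 °C. Compound was titrated against labeled Akt1 by affinity capillary electrophoresis. IC50 is the mean of three experiments with SEM.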

[2] = molecular target: T1, RAC-alpha serine/threonine-protein kinase; experiment: Inhibition of sulfhydryl-labeled human recombinant Akt1 expressed in baculovirus assessed as phosphorylation of recombinant Bad protein by Western blotting
In short: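 Active recombinant Akt1 (50 nM final) was preincubated 5 min at room temperature with test agent in DMSO (1.4% final) in assay dilution buffer. Soluble Bad (1.2 µM final) and Mg-ATP solution were then added, followed by 30 min at 30 °C with agitation. Read-out was SDS-PAGE, PVDF transfer, anti-phospho-Bad (Ser112) with HRP secondary, chemiluminescence and densitometry. IC50 is the mean of three experiments.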

K562 = experiment: Cytotoxicity against human K562 cells; assay type: functional; in short: as §1
NCI-H23 = experiment: Cytotoxicity against human NCI-H23 cells; assay type: functional; in short: as §1
EKVX = experiment: Cytotoxicity against human EKVX cells; assay type: functional; in short: as §1
SNB-75 = experiment: Cytotoxicity against human SNB75 cells; assay type: functional; in short: as §1
U-251 = experiment: Cytotoxicity against human U251 cells; assay type: functional; in short: as §1
SK-MEL-28 = experiment: Cytotoxicity against human SK-MEL-28 cells; assay type: functional; in short: as §1
M14 = experiment: Cytotoxicity against human M14 cells; assay type: functional; in short: as §1
OVCAR-5 = experiment: Cytotoxicity against human OVCAR5 cells; assay type: functional; in short: as §1
OVCAR-8 = experiment: Cytotoxicity against human OVCAR8 cells; assay type: functional; in short: as §1
OVCAR-3 = experiment: Cytotoxicity against human OVCAR-3 cells; assay type: functional; in short: as §1
MDA-MB-435 = experiment: Cytotoxicity against human MDA-MB-435 cells; assay type: functional; in short: as §1
BT-549 = experiment: Cytotoxicity against human BT549 cells; assay type: functional; in short: as §1
MCF7 = experiment: Cytotoxicity against human MCF7 cells; assay type: functional; in short: as §1
U-937 = experiment: Cytotoxicity against human U937 cells; assay type: functional; in short: as §1
HepG2 = experiment: Cytotoxicity against human HepG2 cells; assay type: functional; in short: as §1
Jurkat = experiment: Cytotoxicity against human Jurkat cells; assay type: functional; in short: as §1

## CC1OC(=O)c2cc(O)c(O)c(O)c21 (centres undefined)
RPMI-8226
  GI50: 67 µM
[1]
  IC50: 19.7 µM
[2]
  IC50: 30.4 µM
K562
  GI50: > 100 µM
NCI-H23
  GI50: 87 µM
EKVX
  GI50: > 100 µM
SNB-75
  GI50: 60 µM
U-251
  GI50: > 100 µM
SK-MEL-28
  GI50: 37 µM
M14
  GI50: > 100 µM
OVCAR-5
  GI50: 74 µM
OVCAR-8
  GI50: 82 µM
OVCAR-3
  GI50: > 100 µM
MDA-MB-435
  GI50: 85 µM
BT-549
  GI50: 24 µM
MCF7
  GI50: > 100 µM
U-937
  GI50: 60 µM
HepG2
  GI50: > 100 µM
Jurkat
  GI50: 20 µM
